In the library only some 3.1% were active in any assay of this set; here they are far more common.
CSN deneddyl inh – blocks human CSN-mediated cullin deneddylation | Purified CSN, SCF-Nedd8-OG deneddylation, fluorescence polarization | inhibition, % at 12.5 µM | hit rate 0.38% among 360,000 | AID 651999;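 active = pattern-corrected inhibition above about 35%, with an unprinted fluorescence ratio check between 0.5 and 1.5, limit read from the data, passing the limit was not always enough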;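 note: 0% = enzyme with substrate and 100% = substrate without enzyme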
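Material: human Csn5 produced in HEK293T cells; Input: enzyme 0.24 nM; Reagent: SCFSkp2-Nedd8OG substrate at 10 nM final; Dosing: 12.5 µM compound; Incubation: 90 min reaction at room temperature; Detection: fluorescence polarization of the substrate; Evaluation: % inhibition of substrate cleavage by Csn5; Control set: substrate-only high control, full reaction low control.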
ATG4B inh – blocks human ATG4B protease cleavage of LC3 substrate. Q9Y4P1. ATG4B cleavage of LC3-PLA2, NBD-HPC fluorescence, 1 h. inhibition, % at 8.33 µM. hit rate 0.51% among 340,000. AID 504462; in the data active = inhibition above about 40%
MBD2 inh – MBD2-methylated oligo binding inhibition. hit rate 0.31% among 370,000. TR-FRET, MBD2 binding to methylated oligonucleotide. inhibition, % at 4.4 µM; in the data active = inhibition above about 13%
Target sequence (Q9UBB5 whole entry, looked up): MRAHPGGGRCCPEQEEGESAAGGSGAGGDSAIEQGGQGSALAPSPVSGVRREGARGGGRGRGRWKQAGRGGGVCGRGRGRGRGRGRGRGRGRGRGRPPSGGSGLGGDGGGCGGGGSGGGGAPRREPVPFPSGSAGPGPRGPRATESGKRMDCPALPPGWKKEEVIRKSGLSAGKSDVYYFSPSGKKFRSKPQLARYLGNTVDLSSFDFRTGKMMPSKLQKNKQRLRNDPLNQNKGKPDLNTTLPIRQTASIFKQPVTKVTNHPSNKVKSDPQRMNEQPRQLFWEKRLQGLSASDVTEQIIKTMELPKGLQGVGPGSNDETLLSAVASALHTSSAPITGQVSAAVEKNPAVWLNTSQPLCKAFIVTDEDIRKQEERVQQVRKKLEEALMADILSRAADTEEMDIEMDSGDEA
rCAG binder – molecules binding r(CAG) RNA repeats | hit rate 1.3% among 370,000 | AID 651821 | inhibition, % at 3 µM | r(CAG) RNA repeat, TO-PRO-1 dye displacement fluorescence;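 active = inhibition above the plate cutoff, the mean of all test compounds on that plate plus 3 SD, cut at about 35% in these data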;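 note: 0% = DMSO alone and 100% = 100 µM mitoxantrone as full dye displacement; higher means more dye released from RNA so lower well fluorescence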
UHRF1 MBD2 ctr – human UHRF1 methylated DNA binding inhibitors; inhibition, % at 4.4 µM; AID 687016; UHRF1 binding to methylated oligo, TR-FRET; hit rate 0.75% among 370,000; in the data active = inhibition above about 21%;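 note: UHRF1 SRA domain binding a hemimethylated CpG hairpin DNA probe; 0% = median of test compound wells and 100% = reference inhibitor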
LEDGF integ inh – blocks HIV-1 LEDGF/p75-dependent DNA integration; TR-FRET IN-LEDGF/p75 DNA integration, Eu/Cy5; inhibition, % at 3.7 µM; hit rate 0.64% among 370,000; AID 743269;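 active = inhibition above the screen-wide mean plus 3 SD, cut at about 13% in these data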;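 note: signal is the Cy5 over europium emission ratio at 671 and 618 nm; 0% = plate median of compound wells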
rCAG bind conf – r(CAG) RNA repeat binding, confirmation; shares compounds with rCAG binder; TO-PRO-1 dye displacement fluorescence; inhibition, % at 3 µM; hit rate 70% among 4,300; AID 652065;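 active = inhibition above a per-plate cutoff, the mean inhibition of sample wells plus 3 SD, cut at about 35% in these data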;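 note: loss of TO-PRO-1 fluorescence as compound displaces dye from 1x1 AA loop RNA; 0% = DMSO only wells and 100% = 100 µM mitoxantrone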
dCAG dye counter – DNA CAG dye complex inhibition counter-screen; shares compounds with rCAG binder; d(CAG) DNA oligo TO-PRO-1 dye displacement, fluorescence; inhibition, % at 3 µM; hit rate 94% among 4,300;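 active = inhibition above its plate's cutoff, the mean test-well inhibition plus 3 SD, cut at about 4.8% in these data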;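 note: 0% = DNA dye mix with DMSO and 100% = 100 µM mitoxantrone; hits displace the dye from DNA and so lower well fluorescence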
dCAG dye DR – DNA CAG dye complex inhibition, dose response counter-screen; shares compounds with rCAG binder; DNA CAG/GTC duplex TO-PRO-1 dye displacement fluorescence; IC50, µM; hit rate 20% among 250; AID 686960; in the data active = IC50 below about 10 µM
* marks the source's active call; other numbers are inactive results; nt = no result shown.

SMILES | CSN deneddyl inh | ATG4B inh | MBD2 inh | rCAG binder | UHRF1 MBD2 ctr | LEDGF integ inh | rCAG bind conf | dCAG dye counter | others
O=C(CSc1nc2ccccc2[nH]1)NN=Cc1c(F)cccc1Cl | nt | nt | 1 | 2 | -1 | 3 | nt | nt
Cc1ccc(NC(=S)N(CCN2CCCCC2)Cc2ccco2)cc1 | 0 | 6 | -3 | -2 | -2 | 0 | nt | nt
CC(=O)Nc1ccc(NC(=O)c2ccc(S(=O)(=O)N(C)c3ccccc3)cc2)cc1 | -5 | -3 | 2 | 9 | -3 | 4 | nt | nt
CC(=O)Nc1ccc(S(=O)(=O)Nc2nc3ccccc3nc2Nc2cccc(O)c2)cc1 | 2 | 1 | 1 | 59* | -2 | 1 | 46* | 12*
O=C(NNC(=O)c1cc2cc(Br)ccc2oc1=O)c1ccc(O)cc1O | 54 | -13 | 2 | 55* | -4 | -3 | 21 | 5.3*
Cc1ccsc1/C=N/n1c(-c2cc(-c3ccccc3)n[nH]2)n[nH]c1=S | 6 | -22 | -4 | 29 | 0 | 1 | nt | nt
CC(C)[C@H](NC(=O)c1ccc(Cl)cc1Cl)C(=O)N1CCC[C@H]1C(=O)NCc1ccccc1 | nt | nt | 0 | -1 | 0 | 2 | nt | nt
Cc1ccc(-c2csc(NC(=O)C3CC=CCC3C(=O)O)c2C(=O)OC(C)C)cc1 (stereo unspecified) | 2 | 12 | -4 | 51* | -1 | 1 | 58* | 19*
O=C(O)Cn1cc(/C=C2/NC(=O)N(c3ccc(Cl)cc3)C2=O)c2ccccc21 | 0 | 4 | 2 | 61* | -1 | 0 | 62* | 21*
COc1cccc(-c2nc(-c3ccccc3)c(-c3ccccc3)[nH]2)c1OCC(=O)O | 3 | -1 | -5 | 64* | 0 | 1 | 61* | 19*
O=C(NCc1ccco1)c1sc(=S)n2c1[nH]c(=O)c1ccccc12 | 10 | 20 | -11 | 62* | -6 | -2 | 66* | 22*
CN(C)S(=O)(=O)c1cccc(C(=O)N/N=C\c2ccnc3ccccc23)c1 | nt | nt | -9 | 2 | 0 | 5 | nt | nt
COc1ccc(OCC(=O)OC(C)CN2CCOCC2)cc1 (stereo unspecified) | 2 | -14 | -6 | -2 | -4 | -7 | nt | nt
CC1(C)C2CC[C@]3(C)C(CC=C4[C@@H]5C[C@@](C)(CO)[C@@H](O)C[C@]5(C(=O)O)CC[C@]43C)[C@@]2(C)CC[C@@H]1O (stereo partly specified) | -1 | -22 | nt | nt | nt | nt | nt | nt
O=C(Nc1ccc(F)cc1)Nc1nnc(Cc2ccccc2F)s1 | -1 | -9 | 2 | 45* | 2 | 0 | 18 | 16*
Cc1ccc(Nc2nc3c([nH]2)c(=O)n(C)c(=O)n3C)cc1 | -3 | -2 | 1 | 51* | 0 | -4 | 14 | 14*
CN1Cc2nnn(Cc3ccccc3)c2-c2cc(N3CCCC3)ccc2S1(=O)=O | nt | nt | -2 | 7 | -5 | -1 | nt | nt
O=C(Nc1ccc(Cl)cc1)OC1CCC12CCC(c1ccccc1)CC2 (stereo unspecified) | nt | nt | -4 | 2 | -2 | 3 | nt | nt
COc1cc(C)ccc1S(=O)(=O)NC(=O)C1(C)CCN1C(=O)c1ccc(C2CCCCC2)cc1 (stereo unspecified) | 2 | nt | 3 | 40* | -3 | -1 | 38* | 8.3*
CCCN1C(=O)/C(=C/c2ccccc2OCc2ccc(C(=O)O)cc2)NC1=S | -4 | 0 | 1 | 39* | 2 | 0 | 34 | 8.1*
O=C(NCCCN1CCN(c2ccc(F)cc2)CC1)NCc1ccccc1 | nt | nt | -2 | 1 | 3 | 1 | nt | nt
CCCCNS(=O)(=O)/C=C/c1ccc(OC)cc1CNC(=O)OC(C)(C)C | nt | nt | 6 | 0 | 1 | -2 | nt | nt
c1coc(-c2nc3c([nH]2)CCc2nonc2-3)c1 | 10 | -7 | -2 | 42* | 9 | 12 | 9 | 3
O=C(Nc1cc([N+](=O)[O-])ccc1O)c1ccc2c(c1)C(=O)N(Cc1ccco1)C2=O | 5 | 2 | -11 | 83* | 0 | 4 | 64* | 25*
O=C(O)/C(=C\c1ccc(Cl)c([N+](=O)[O-])c1)c1ccc(S(=O)(=O)N2CCCCC2)s1 | 12 | 13 | 5 | 38* | -1 | 2 | 68* | 29*
SMILES | CSN deneddyl inh | ATG4B inh | MBD2 inh | rCAG binder | UHRF1 MBD2 ctr | LEDGF integ inh | rCAG bind conf | dCAG dye counter | others
Cc1ccc(S(=O)(=O)/N=C2/NC(=O)/C(=C/c3ccccc3)S2)cc1 | 8 | 18 | 1 | 84* | 0 | 0 | 71* | 30* | dCAG dye DR=4.9*
O=C(NCCc1c[nH]c2ccccc12)OCc1cn(Cc2cccc(F)c2F)nn1 | nt | nt | 3 | 4 | 2 | -8 | nt | nt
CCOC(=O)[C@]12CCCCC/C=C\1N(CCc1ccc(Cl)cc1)C(=O)[C@H]2CC(=O)N1CCOCC1 | nt | nt | -4 | 0 | -1 | -2 | nt | nt
O=C(O)CC(Cc1ccc(Cl)cc1)C(=O)Nc1cc(Cl)ccc1Cl (stereo unspecified) | 4 | -1 | 0 | 40* | 0 | 10 | 27 | 4
Cc1ccc(NC(=O)Cn2c(=O)oc3cc(S(=O)(=O)N4CCC(C)CC4)ccc32)cc1C | 1 | -7 | -6 | 46* | -2 | 0 | 36* | 15*
CCCCN(C)C(=O)C1CCN(S(=O)(=O)c2ccc3[nH]c(=O)oc3c2)CC1 | nt | nt | 3 | 8 | 0 | -1 | nt | nt
COc1ccccc1-n1c(SCC(=O)O)nc2c(sc(=S)n2-c2ccc(Cl)c(C)c2)c1=O | 0 | 8 | 2 | 66* | 0 | -2 | 60* | 24*
Cc1cc(NC(=S)N(Cc2ccc(Cl)cc2)Cc2ccc(C(=O)O)cc2)ccc1Cl | 5 | 7 | 3 | 69* | 0 | 3 | 83* | 47*
O=S(=O)(Nc1ncnc2sc3c(c12)CCC3)c1ccc(Cl)s1 | 9 | 38 | -3 | 57* | 1 | 1 | 35* | 11*
